Published values collected from several papers.
Compare with care: the assays were run in different laboratories.
MAP3K21: Mitogen-activated protein kinase kinase kinase 21 (MAP3K21, Homo sapiens, UniProt Q5TCX8)
STK32A: Serine/threonine-protein kinase 32A (STK32A, Homo sapiens, UniProt Q8WU08)
ache: Acetylcholinesterase (ache, Electrophorus electricus, UniProt O42275)
STK17B: Serine/threonine-protein kinase 17B (STK17B, Homo sapiens, UniProt O94768)

SMILES | target | assay | test system | setting | quantity | value
Cc1ccc(C(=O)NCc2ccsc2)cc1C#Cc1cn(C(C)C)c2ncnc(N)c12 | MAP3K21 | enzyme activity, inhibitor |  | 1 µM | activity vs control | 81%
CC(C)(C)c1nc(-c2cccc(NS(=O)(=O)c3c(F)cccc3F)c2F)c(-c2ccnc(N)n2)s1 | MAP3K21 | enzyme activity, inhibitor, radiometric |  | 1 µM | remaining activity | 92%
Cn1c2c(c3ccc(Cl)c(Cl)c31)C(C#N)C1(CCOCC1)NC2=O (stereo not drawn) | STK32A | thermal stability, DSF |  | 10 µM | ΔTm | -0.3 °C
COC(=O)C(C)Oc1ccc2c(C)cc(=O)oc2c1 (stereo not drawn) | Aldehyde dehydrogenase 1A1 (ALDH1A1, Homo sapiens, UniProt P00352, N121S) | enzyme activity, inhibitor, absorbance |  | 10 µM | remaining activity | 82.8%
COc1cc2c(cc1OC)C(=O)N(CC1CCN(Cc3ccccn3)CC1)C2 | ache | enzyme activity, inhibitor |  | 1 µM | inhibition | 8.01%
N#CC1c2c([nH]c3c(Cl)c(Cl)ccc23)C(=O)NC12CCCCC2 (racemic) | STK32A | thermal stability, DSF |  | 10 µM | ΔTm | 0.1 °C
CCCOc1ccc(OC)c(F)c1C(=O)c1ccc(C(=O)N[C@@H]2CNC[C@H]2NC(=O)c2ccc3[nH]ncc3c2)cc1 | RAC-gamma serine/threonine-protein kinase (AKT3, Homo sapiens, UniProt Q9Y243) | enzyme activity, inhibitor |  | 10 µM | remaining activity | 1%
NS(=O)(=O)c1ccc(CNc2nc(Nc3cccc(CN4CCOCC4)c3)ncc2C2CC2)cc1 | STK17B | enzyme activity, inhibitor, radiometric |  | 1 µM | remaining activity | 84%
COc1nccc(CN2Cc3cc(OC)c(OC)cc3C2=O)n1 | ache | enzyme activity, inhibitor |  | 1 µM | inhibition | -0.39%
c1cc(CN2CCOCC2)cc(Nc2ncc(C3CC3)c(NCCc3c[nH]cn3)n2)c1 | STK17B | enzyme activity, inhibitor, radiometric |  | 1 µM | remaining activity | 14%
CCc1cc(/C(C)=N/OCc2ccc(C3CCCCC3)c(C(F)(F)F)c2)ccc1CN1CC(C(=O)O)C1 | Sphingosine 1-phosphate receptor 1 (S1PR1, Homo sapiens, UniProt P21453) | calcium signal, agonist, fluorescence | HUVEC |  | Emax | 85%
COc1ccc2[nH]cc(CCN3Cc4cc(OC)c(OC)cc4C3=O)c2c1 | ache | enzyme activity, inhibitor |  | 1 µM | inhibition | 3.28%
O=C(NCCCNc1nc(Nc2cccc(NC(=O)N3CCCC3)c2)ncc1C1CC1)C1CCC1 | STK17B | enzyme activity, inhibitor, radiometric |  | 1 µM | remaining activity | 3%
COc1cc2c(cc1OC)C(=O)N(CCc1c[nH]c3ccccc13)C2 | ache | enzyme activity, inhibitor |  | 1 µM | inhibition | -4.59%
Cc1nn(CC(F)(F)F)cc1Nc1ncc(C2CC2)c(NCc2ccc(S(N)(=O)=O)cc2)n1 | STK17B | enzyme activity, inhibitor, radiometric |  | 1 µM | remaining activity | 88%
CC(C)(O)[C@H]1CC[C@H](Nc2ccc3ncc(-c4cccc(C(F)(F)F)c4)n3n2)CC1 | Ribosomal protein S6 kinase beta-2 (RPS6KB2, Homo sapiens, UniProt Q9UBS0) | enzyme activity, inhibitor |  | 1 µM | remaining activity | 82.3%
O=C(NCCCNc1nc(Nc2cccc(CN3CCOCC3)c2)ncc1C1CC1)C1CCC1 | STK17B | enzyme activity, inhibitor, radiometric |  | 1 µM | remaining activity | 7%
COc1cc2c(cc1OC)C(=O)N(Cc1ccccn1)C2 | ache | enzyme activity, inhibitor |  | 1 µM | inhibition | 4.59%
